Laboratory results taken from publication PMC3970594 (Memórias do Instituto Oswaldo Cruz, 2013).
Like-named read-outs stand apart in the source and are kept apart here.

Experiments:
[1] = ref Rees et al. (1980), cited from earlier work
[2] = tested on: L. (L.) infantum chagasi amastigotes; experiment: Treatment of L.; assay type: in vivo, BALB/c mice; conditions: 50 mg Sb5+/kg/day i.p., four consecutive days
Outline: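 Female BALB/c mice (20-24 g) were infected i.v. by the retro-bulbar route with 1-2 x 10⁷ hamster-spleen amastigotes/150 µL. From day 7, groups of 4 received 50 mg Sb⁵⁺/kg/day i.p. for four consecutive days; controls received PBS. Mice were euthanised two weeks post-infection and liver and spleen were weighed. Amastigotes per 400 nuclei on Giemsa imprints × organ weight (g) gave Leishman-Donovan units.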

[3] = tested on: intracellular L. (L.) infantum chagasi amastigotes; experiment: Activity against intracellular amastigotes in infected peritoneal macrophages; assay type: cell-based, Leishmania (Leishmania) infantum chagasi; conditions: ratio of IC50 promastigotes to amastigotes
Outline: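 For amastigotes, BALB/c peritoneal macrophages were plated on coverslips at 4 × 10⁵/well for 24 h. They were infected with hamster-spleen amastigotes at 10:1 for 24 h and washed. Compound was added for 5 days at 37 °C, 5% CO₂. Giemsa counts in 400 macrophages (untreated = 100%) gave a sigmoid-fit IC50, two experiments in duplicate.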

[4] = tested on: L. (L.) infantum chagasi promastigotes; experiment: L.; assay type: cell-based, Leishmania (Leishmania) infantum chagasi; conditions: evaluation of the IC50
Outline: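 Promastigotes (MHOM/BR/1972/LD; M-199 with 10% FBS, 0.25% haemin) were seeded at 1 × 10⁶ cells/well. Two-fold serial dilutions were applied for 24 h at 24 °C. MTT was added for 4 h at 24 °C, formazan was dissolved in 10% SDS for 18 h, and OD was read at 570 nm. Viability was normalised to untreated promastigotes (100%). IC50 came from a sigmoid dose-response fit, three experiments in duplicate.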

[5] = ref Chakravarti & Sem Gupta 1950, cited from earlier work

Compound	excreted in the urine ([1]; administered intravenously, after 6 h)	excreted in the urine ([1]; intramuscular injection, after 6-8 h)	parasite burden in the spleen, mean (SD) ([2]; untreated control 41.69 (8.60))	parasite burden in the liver, mean (SD) ([2]; untreated control 3,331 (1,745))	fold more active against amastigotes than against promastigotes [3]	susceptibility of promastigotes [4]	time to complete elimination after administration ([5]; healthy individuals, renal excretion)	antimony in the urine 36 h after drug administration ([5]; ill patients (VL), 36 h)
O.O.O.O.O.O.O.O.O.O=C([O-])[C@@H]1[O][Sb](=[O])([O][Sb]2(=[O])[O][C@H]([C@H](O)CO)[C@H](O)[C@H](C(=O)[O-])[O]2)[O][C@H]([C@H](O)CO)[C@@H]1O.[Na+].[Na+].[Na+] (some centres unmarked) [sodium stibogluconate]	96%	80-91%						
meglumine antimoniate [MA]			32.17 (19.20) amastigotes per gram	2,696 (1,472) amastigotes per gram	680 fold	not susceptible	24 h	traces of antimony were still observed in the urine
